Experimental data from ChEMBL document CHEMBL3877298, “Discovery of benzimidazole derivatives as modulators of mitochondrial function: A potential treatment for Alzheimer's disease” (Eur J Med Chem, 2017).

Columns and labels:
[1] = Ratio of drug level in brain to plasma in Sprague-Dawley rat at 10 mg/kg, iv at 2 hrs post dose by LC-MS/MS analysis; assay type: ADME, organism-based; conditions: brain and plasma, read-out: BPR
How it was run: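 After intravenous dosing at 10 mg/kg in male SD rats, brain and plasma were sampled at 2 h. Each was mixed with carbamazepine internal standard in acetonitrile and analysed by LC-MS/MS.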

[2] = Total clearance in Sprague-Dawley rat at 10 mg/kg, iv by LC-MS/MS analysis; assay type: ADME, organism-based; conditions: in vivo
How it was run: (§1)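 Male SD rats, 8 weeks old, given 10 mg/kg intravenously (n = 4). Plasma mixed with carbamazepine internal standard in acetonitrile, vortexed, centrifuged at 10,000×g, and the supernatant analysed by LC-MS/MS. Parameters reported as mean ± SD.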

[3] = AUClast in Sprague-Dawley rat at 10 mg/kg, po by LC-MS/MS analysis; assay type: ADME, organism-based; parameters: dose 10 mg/kg, route oral, time 0 - last; conditions: in vivo
How it was run: (§2)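 Male SD rats, 8 weeks old, acclimatised at least 1 week; compound dissolved at 10 mg/2 mL in N-methyl-2-pyrrolidone/Tween80/water (1:2:7) by 5 min sonication, given 10 mg/kg by oral gavage at 2 mL/kg (n = 5). Heart-puncture blood drawn at 30 min and 3 h, plasma spun and stored at -70 °C. Samples mixed with carbamazepine internal standard in acetonitrile and assayed by LC-MS/MS.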

Translocator protein = Translocator protein (Rattus norvegicus, UniProt P16257); assay: Displacement of [3H]PK11195 from TSPO in Sprague-Dawley rat cerebral cortex membranes after 60 mins by microbeta liquid scintillation counting method; parameters: species or system Membrane
Sequence of Translocator protein (P16257 whole entry, looked up): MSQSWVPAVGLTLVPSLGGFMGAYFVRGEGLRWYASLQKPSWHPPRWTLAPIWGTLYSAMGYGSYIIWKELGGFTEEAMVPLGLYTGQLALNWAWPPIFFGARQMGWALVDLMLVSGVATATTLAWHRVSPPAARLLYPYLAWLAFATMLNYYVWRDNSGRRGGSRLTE

[4] = Drug excretion in Sprague-Dawley rat at 10 mg/kg, po by LC-MS/MS analysis; assay type: ADME, organism-based; conditions: in vivo, read-out: Drug excretion
CYP1A2 = biological target: T1, CYP1A2 (Homo sapiens, UniProt P05177); assay: Inhibition of recombinant human CYP1A2 expressed in baculosomes coexpressing rabbit NADPH-P450 reudctase assessed as residual activity at 10 uM preincubated for 5 mins followed by substrate and NADP+ addition measured after 20 mins by fluorescence assay relative to control; assay type: ADME; conditions: read-out: Activity
T1 sequence (P05177 whole entry): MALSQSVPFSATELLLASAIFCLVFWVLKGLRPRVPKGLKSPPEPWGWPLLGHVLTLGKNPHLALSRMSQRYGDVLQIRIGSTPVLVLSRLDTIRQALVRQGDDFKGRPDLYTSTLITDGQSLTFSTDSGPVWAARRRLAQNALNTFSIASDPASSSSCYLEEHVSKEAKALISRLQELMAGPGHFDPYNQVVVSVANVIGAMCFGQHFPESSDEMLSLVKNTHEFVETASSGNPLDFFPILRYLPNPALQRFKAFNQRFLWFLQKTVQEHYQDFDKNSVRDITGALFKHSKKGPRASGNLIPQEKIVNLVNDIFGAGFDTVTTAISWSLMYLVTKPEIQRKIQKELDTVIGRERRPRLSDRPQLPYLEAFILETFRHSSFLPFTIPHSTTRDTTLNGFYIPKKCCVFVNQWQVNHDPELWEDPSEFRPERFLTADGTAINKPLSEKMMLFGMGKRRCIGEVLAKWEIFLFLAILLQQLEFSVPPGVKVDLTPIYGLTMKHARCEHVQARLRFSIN
How it was run: (§3)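 Vivid CYP450 kit: recombinant human CYP isozyme in Baculosomes with rabbit NADPH-P450 reductase, plus regeneration system (3.3 mM glucose-6-phosphate, 0.3 U/mL G6PDH in 100 mM potassium phosphate, pH 8.0). Mixture preincubated with sample for 5 min at 37 °C. Vivid substrate and 0.1 mM NADP+ were then added, and remaining activity read by fluorescence after 20 min.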

[5] = biological target: Translocator protein (Mus musculus) (UniProt P50637); assay: Inhibition of TSPO in mouse HT22 cells assessed as inhibition of amyloid beta (1 to 42)-induced ROS generation at 5 uM after 6 hrs by DCFDA staining based fluorescence assay relative to control; assay type: cell-based; conditions: HT-22
Sequence of Translocator protein (Mus musculus) (P50637 whole entry, looked up): as the sequence (P16257 whole entry, looked up) above, with S2P, Q3E, I67V, E77D, V110A, M113L, M149V, T168P counted along it

Mus musculus [6] = assay: Reversal of coginitive deficit in double APP/PS1 transgenic Alzheimer's disease mouse model assessed as increase in freezing response at 30 mg/kg, po daily for 1 month by contextual fear conditioning test; assay type: functional
[7] = biological target: Translocator protein (Mus musculus) (UniProt P50637); assay: Inhibition of TSPO in mouse HT22 cells assessed as protection against amyloid beta (1 to 42)-induced mitochondrial membrane potential loss by measuring recovery of mitochondrial membrane potential at 5 uM preincubated for 10 mins followed by amyloid beta (1 to 42) addition measured every 1 hr for 3 hrs by JC1 staining based fluorescence assay relative to control; assay type: cell-based; parameters: scale not given: the % may be the effect or the level left; conditions: HT-22
How it was run: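 HT22 cells at 30,000 per well were loaded with 7.5 µM JC-1 in phenol red-free Opti-MEM for 1 h 15 min at 37 °C, then washed. Cells were treated with compound (5 µM) and Aβ1-42 (5 µM); vehicle wells received DMSO. Green (485/535) and red (560/595) fluorescence were read hourly for 3 h. Recovery was normalised between Aβ-damaged (0%) and normal (100%) ratio.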

[8] = Cmax in Sprague-Dawley rat at 10 mg/kg, po by LC-MS/MS analysis; assay type: ADME, organism-based; parameters: dose 10 mg/kg, route oral; conditions: in vivo; how it was run: as §2
CYP2C9 = CYP2C9 (Homo sapiens, UniProt P11712); assay: Inhibition of recombinant human CYP2C9 expressed in baculosomes coexpressing rabbit NADPH-P450 reudctase assessed as residual activity at 10 uM preincubated for 5 mins followed by substrate and NADP+ addition measured after 20 mins by fluorescence assay relative to control; assay type: ADME; conditions: read-out: Activity; how it was run: as §3
Sequence of CYP2C9 (P11712 whole entry): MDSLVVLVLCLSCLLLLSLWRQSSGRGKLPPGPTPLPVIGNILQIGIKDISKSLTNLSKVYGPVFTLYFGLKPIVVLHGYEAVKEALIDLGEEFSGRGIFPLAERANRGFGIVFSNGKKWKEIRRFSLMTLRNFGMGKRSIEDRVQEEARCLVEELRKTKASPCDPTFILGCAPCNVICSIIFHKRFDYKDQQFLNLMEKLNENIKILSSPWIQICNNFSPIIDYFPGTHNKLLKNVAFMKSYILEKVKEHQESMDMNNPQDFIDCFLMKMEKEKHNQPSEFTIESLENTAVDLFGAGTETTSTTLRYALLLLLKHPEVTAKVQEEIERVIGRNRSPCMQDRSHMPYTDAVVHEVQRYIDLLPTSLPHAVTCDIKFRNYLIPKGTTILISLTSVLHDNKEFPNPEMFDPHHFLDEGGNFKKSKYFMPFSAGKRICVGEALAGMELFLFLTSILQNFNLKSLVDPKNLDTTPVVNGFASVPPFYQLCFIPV

Mus musculus [9] = assay: Cognition enhancing effect in ICR mouse model of acute Alzheimer's disease assessed as reversal of amyloid beta (1 to 42)-induced cognitive deficit by measuring spatial working memory at 30 mg/kg, ip daily for 6 days measured on day 7 by Y maze spontaneous alteration test relative to control; assay type: functional
How it was run: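 Male ICR mice (6 weeks, 30–33 g) received Aβ1-42 500 pmol ICV in 10% DMSO/PBS. Compound in 20% cyclodextrin was given at 30 mg/kg daily for 6 days (n = 7 per group). One day later, each mouse explored a three-arm Y-maze for 8 min, and the sequence of arm entries was used to calculate % spontaneous alternation.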

CYP3A4 = CYP3A4 (Homo sapiens, UniProt P08684); assay: Inhibition of recombinant human CYP3A4 expressed in baculosomes coexpressing rabbit NADPH-P450 reudctase assessed as residual activity at 10 uM preincubated for 5 mins followed by substrate and NADP+ addition measured after 20 mins by fluorescence assay relative to control; assay type: ADME; conditions: read-out: Activity; how it was run: as §3
Sequence of CYP3A4 (P08684 whole entry): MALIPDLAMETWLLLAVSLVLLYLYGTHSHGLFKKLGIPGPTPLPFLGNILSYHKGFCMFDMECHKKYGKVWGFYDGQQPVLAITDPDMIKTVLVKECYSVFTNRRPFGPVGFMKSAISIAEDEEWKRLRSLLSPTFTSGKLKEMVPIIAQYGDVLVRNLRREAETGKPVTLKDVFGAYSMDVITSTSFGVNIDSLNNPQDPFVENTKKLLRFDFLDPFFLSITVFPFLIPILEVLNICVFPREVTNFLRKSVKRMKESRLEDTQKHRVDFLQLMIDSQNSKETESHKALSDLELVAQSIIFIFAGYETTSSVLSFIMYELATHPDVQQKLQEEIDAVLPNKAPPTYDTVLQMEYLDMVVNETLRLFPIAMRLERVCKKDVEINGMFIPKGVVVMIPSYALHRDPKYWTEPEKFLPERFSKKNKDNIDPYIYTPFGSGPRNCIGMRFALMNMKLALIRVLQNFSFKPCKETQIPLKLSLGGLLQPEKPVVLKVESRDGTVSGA

[10] = Tmax in Sprague-Dawley rat at 10 mg/kg, po by LC-MS/MS analysis; assay type: ADME, organism-based; conditions: in vivo; how it was run: as §2
[11] = Ratio of drug level in brain to plasma in Sprague-Dawley rat at 10 mg/kg, po at 2 hrs post dose by LC-MS/MS analysis; assay type: ADME, organism-based; conditions: brain and plasma, read-out: BPR
[12] = Terminal half life in Sprague-Dawley rat at 10 mg/kg, po by LC-MS/MS analysis; assay type: ADME, organism-based; conditions: in vivo, read-out: beta t1/2; how it was run: as §2
[13] = AUC (0 to infinity) in Sprague-Dawley rat at 10 mg/kg, po by LC-MS/MS analysis; assay type: ADME, organism-based; parameters: dose 10 mg/kg, route oral, time infinity; conditions: in vivo; how it was run: as §2
[14] = Auc (0 to infinity) in Sprague-Dawley rat at 10 mg/kg, iv by LC-MS/MS analysis; assay type: ADME, organism-based; parameters: dose 10 mg/kg, time infinity, route intravenous; conditions: in vivo; how it was run: as §1

Cc1ccc(C(C)C)cc1NC(=O)Cn1c(Cc2c(Cl)cccc2Cl)nc2ccccc21
Kp at 2 h [1]: 2.88
clearance [2]: 54.5 mL/min/kg
AUC(0-t) [3]: 128 ng·h/mL
IC50 (Translocator protein): 74.3 nM
Ki (Translocator protein): 22.8 nM
dose excreted [4]: 0.01%
activity at 20 min, 10 µM (CYP1A2): 108%
inhibition [5]: 85%
Activity (Mus musculus [6]): 12%
Activity [7]: 74%
Cmax [8]: 70 ng/mL
activity at 20 min, 10 µM (CYP2C9): 54.7%
Activity (Mus musculus [9]): 72%
activity at 20 min, 10 µM (CYP3A4): 224%
Tmax [10]: 33 min
Kp at 2 h [11]: 1.02
half-life [12]: 89.2 min
AUC(0-inf) [13]: 136 ng·h/mL
AUC(0-inf) [14]: 1850 ng·h/mL
